From ChEMBL document CHEMBL1150283, “Synthesis, cytostatic and anti-HIV evaluations of the new unsaturated acyclic C-5 pyrimidine nucleoside analogues” (Bioorg Med Chem, 2008)

Assays:
HepG2 = assay: Antiproliferative activity against human HepG2 cells after 3 days by MTT assay; type: functional, cell-based; conditions: HepG2, 72 h
Outline: (§1)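 Monolayers grown in DMEM with 10% FBS, 2 mM L-glutamine, penicillin/streptomycin at 37 °C, 5% CO2. Seeded at 1 × 10⁴ to 3 × 10⁴ cells/mL, then exposed 72 h to five 10-fold dilutions (10⁻⁸ to 10⁻⁴ M) from 0.04 M DMSO stocks, with a solvent control. MTT added for 4 h, formazan dissolved in DMSO, A570 read. Percentage growth taken against time-zero and untreated OD. Quadruplicates in three experiments; IC50 by linear regression.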

CCRF-CEM = assay: Antiproliferative activity against human CEM cells after 3 days by MTT assay; type: functional, cell-based; conditions: 72 h
SW-620 = assay: Antiproliferative activity against human SW620 cells after 3 days by MTT assay; type: functional, cell-based; conditions: SW-620, 72 h; outline: as §1
[1] = Antiproliferative activity against human Molt4/C8 cells after 3 days by MTT assay; type: functional, cell-based; conditions: MOLT-4, 72 h
MIA PaCa-2 = assay: Antiproliferative activity against human MiaPaCa2 cells after 3 days by MTT assay; type: functional, cell-based; conditions: MIA PaCa-2, 72 h; outline: as §1
L1210 = assay: Antiproliferative activity against mouse L1210 cells after 2 days by MTT assay; type: functional, cell-based; conditions: L1210, 48 h
MCF7 = assay: Antiproliferative activity against human MCF7 cells after 3 days by MTT assay; type: functional, cell-based; conditions: MCF7, 72 h; outline: as §1
[2] = Cytotoxicity against human WI38 cells after 3 days by MTT assay; type: cell-based; conditions: WI-38, 72 h; outline: as §1
[3] = tested on: Human immunodeficiency virus 2; assay: Antiviral activity against HIV2 assessed as inhibition of virus-induced cytopathogenicity in CEM cells; type: functional, organism-based; conditions: Human immunodeficiency virus 2, CCRF-CEM
Outline: (§2)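 CEM cell cultures infected with HIV-1 or HIV-2. Virus-induced cytopathicity scored as syncytia formation.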

HeLa = assay: Antiproliferative activity against human HeLa cells after 3 days by MTT assay; type: functional, cell-based; conditions: 72 h; outline: as §1
[4] = tested on: Human immunodeficiency virus 1; assay: Antiviral activity against HIV1 assessed as inhibition of virus-induced cytopathogenicity in CEM cells; type: functional, organism-based; conditions: Human immunodeficiency virus 1, CCRF-CEM; outline: as §2
Influenza A virus H3N2 = assay: Antiviral activity against influenza A virus H3N2 assessed as inhibition of virus-induced cytopathogenicity in MDCK cells; type: functional, organism-based
Outline: (§3)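 Cytopathicity-reduction assay: Coxsackie B4 virus in HeLa cell cultures; influenza A (H3N2) in MDCK cell cultures. Virus-induced cytopathicity is scored at the time point when untreated virus-exposed cultures reach full cytopathic effect.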

Human alphaherpesvirus 3 = assay: Antiviral activity against Varicella-Zoster virus assessed as inhibition of virus-induced cytopathogenicity in HEL cells; type: functional, organism-based; conditions: Human alphaherpesvirus 3, HEL
Coxsackievirus B4 = assay: Antiviral activity against Coxsackie B4 virus assessed as inhibition of virus-induced cytopathogenicity in HeLa cells; type: functional, organism-based; conditions: Enterovirus B; outline: as §3

SMILES | IC50 (HepG2) [µM] | IC50 (CCRF-CEM) [µM] | IC50 (SW-620) [µM] | IC50 [1] [µM] | IC50 (MIA PaCa-2) [µM] | IC50 (L1210) [µM] | IC50 (MCF7) [µM] | IC50 [2] [µM] | EC50 [3] [µM] | IC50 (HeLa) [µM] | EC50 [4] [µM] | EC50 (Influenza A virus H3N2) [µM] | EC50 (Human alphaherpesvirus 3) [µM] | EC50 (Coxsackievirus B4) [µM]
CCCCC#Cc1cn(C/C=C\CN2C(=O)c3ccccc3C2=O)c(=O)[nH]c1=O | 17 | 100 | 82 | 41 | > 100 | 109 | 45 | 28 | ≥ 50 | 33 | ≥ 50 |  |  | 
CCCCc1ccc(C#Cc2cn(C/C=C\CN3C(=O)c4ccccc4C3=O)c(=O)[nH]c2=O)cc1 | 40 | 23 | > 100 | 31 | 56 |  | 43 | 17 | > 10 | 85 | > 10 |  |  | 
O=C1c2ccccc2C(=O)N1C/C=C\Cn1cc(C#CCCc2ccccc2)c(=O)[nH]c1=O | > 100 | 168 | > 100 | 146 | > 100 |  | > 100 | > 100 | ≥ 50 | > 100 | 35 |  |  | 
CCCCCC#Cc1cn(C/C=C/CN2C(=O)c3ccccc3C2=O)c(=O)[nH]c1=O | 9 | > 500 | 58 | > 500 | 60 | > 500 | 44 | 40 | > 50 | 91 | > 50 |  |  | 
CCCCCCCCC#Cc1cn(C/C=C/CN2C(=O)c3ccccc3C2=O)c(=O)[nH]c1=O | 43 | > 250 | 87 | > 250 | > 100 | > 250 | 66 | 53 | > 50 | > 100 | > 50 |  |  | 
O=C1c2ccccc2C(=O)N1C/C=C/Cn1cc(C#CCCc2ccccc2)c(=O)[nH]c1=O | 7.3 | 38 | 11 | 39 | 27 | 44 | 13 | 31 | ≥ 10 | 29 | ≥ 10 |  |  | 
CCCCc1ccc(C#Cc2cn(C/C=C/CN3C(=O)c4ccccc4C3=O)c(=O)[nH]c2=O)cc1 | 9.1 | 31 | > 100 | 29 | 79 | 42 | 44 | 40 | > 10 | 94 | > 10 |  |  | 
CCCCC#Cc1cn(C/C=C/CN2C(=O)c3ccccc3C2=O)c(=O)[nH]c1=O | 7.9 | 192 | > 100 | 171 | 77 | 236 | 8.8 | 35 | ≥ 50 | 89 | ≥ 50 |  |  | 
Cc1ccc(C#Cc2cn(C/C=C\CN3C(=O)c4ccccc4C3=O)c(=O)[nH]c2=O)cc1 | 68 | 238 | > 100 | 266 | > 100 |  | > 100 | > 100 | > 250 | > 100 | > 250 | 20 |  | 
O=C1c2ccccc2C(=O)N1C/C=C\Cn1cc(C#Cc2ccc(Br)cc2)c(=O)[nH]c1=O |  | 80 | > 100 | 89 | > 100 | 448 | > 100 | 47 | > 50 |  | 10 |  |  | 
CCCCCc1ccc(C#Cc2cn(C/C=C\CN3C(=O)c4ccccc4C3=O)c(=O)[nH]c2=O)cc1 | 18 | 102 | > 100 | 30 | > 100 | 28 | > 100 | > 100 | > 2 | > 100 | > 2 |  | 8.7 | 
CCCCCCCCC#Cc1cn(C/C=C\CN2C(=O)c3ccccc3C2=O)c(=O)[nH]c1=O |  | 39 | 67 | 36 | 68 | 45 | 64 | 49 | > 50 | 59 | > 50 | 2.5 |  | 
CCCCCCC#Cc1cn(C/C=C/CN2C(=O)c3ccccc3C2=O)c(=O)[nH]c1=O | 14 | 28 | 32 | 35 | 30 | 43 | 24 | 40 | ≥ 10 |  | ≥ 10 |  |  | 
CCCCCc1ccc(C#Cc2cn(C/C=C/CN3C(=O)c4ccccc4C3=O)c(=O)[nH]c2=O)cc1 | 4.3 | 23 | 30 | 17 | 26 | 39 | 5.6 | 25 | 3.1 | 27 | 14 |  |  | 12
O=c1[nH]cc(F)c(=O)[nH]1 [FLUOROURACIL] | 9.2 |  | 8.7 | 20 | 6.5 | 0.69 |  | 10 |  |  |  |  |  | 
